Measurements as given in ChEMBL document CHEMBL4387707, “Structure-Activity Relationships for Itraconazole-Based Triazolone Analogues as Hedgehog Pathway Inhibitors” (J Med Chem, 2019).
In brackets after ≈: the same amount, converted by molar mass. Each block holds one compound with its values, some of them ahead of it. Activity calls are given as the source filed them. The rule behind the calls is not given here.

What was measured:
[1] = biological target: Protein smoothened (Mus musculus, UniProt P56726); assay: Inhibition of smo-mediated hedgehog signaling pathway in mouse ASZ001 cells assessed as decrease in Gli1 mRNA expression after 48 hrs by qPCR method; assay type: cell-based
Sequence of Protein smoothened (P56726 whole entry): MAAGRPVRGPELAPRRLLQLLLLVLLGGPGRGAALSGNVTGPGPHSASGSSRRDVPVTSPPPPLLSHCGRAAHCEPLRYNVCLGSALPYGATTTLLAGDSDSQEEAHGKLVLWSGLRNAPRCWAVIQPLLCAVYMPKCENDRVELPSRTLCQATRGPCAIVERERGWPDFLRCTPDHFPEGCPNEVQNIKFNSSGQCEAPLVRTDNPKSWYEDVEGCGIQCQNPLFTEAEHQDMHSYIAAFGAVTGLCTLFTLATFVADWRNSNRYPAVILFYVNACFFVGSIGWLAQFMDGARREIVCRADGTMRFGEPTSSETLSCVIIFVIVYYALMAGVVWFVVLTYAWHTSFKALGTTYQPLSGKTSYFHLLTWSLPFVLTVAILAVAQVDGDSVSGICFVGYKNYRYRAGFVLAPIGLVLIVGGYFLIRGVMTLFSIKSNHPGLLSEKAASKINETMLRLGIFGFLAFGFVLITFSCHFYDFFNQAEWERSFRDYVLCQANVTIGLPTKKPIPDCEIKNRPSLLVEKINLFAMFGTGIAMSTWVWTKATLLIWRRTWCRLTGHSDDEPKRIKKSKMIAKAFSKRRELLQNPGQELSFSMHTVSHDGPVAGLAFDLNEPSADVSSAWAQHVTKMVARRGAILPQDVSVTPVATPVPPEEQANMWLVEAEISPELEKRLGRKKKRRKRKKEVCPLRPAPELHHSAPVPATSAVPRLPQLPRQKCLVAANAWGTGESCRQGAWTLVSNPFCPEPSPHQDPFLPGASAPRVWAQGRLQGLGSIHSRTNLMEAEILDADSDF
How it was run: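 Gli1 mRNA measured by qPCR after 48 h incubation with compound, normalized to actin as internal control. Concentrations judged cytotoxic (by visual assessment and/or a significant drop in actin expression) were excluded from analysis. IC50 given as mean ± SEM of at least two separate experiments, each in triplicate.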

[2] = biological target: Cytochrome P450 3A4 (Homo sapiens, UniProt P08684); assay: Inhibition of CYP3A4 (unknown origin) using midazolam as substrate by UPLC-MS/MS analysis; assay type: ADME
Sequence of Cytochrome P450 3A4 (P08684 whole entry): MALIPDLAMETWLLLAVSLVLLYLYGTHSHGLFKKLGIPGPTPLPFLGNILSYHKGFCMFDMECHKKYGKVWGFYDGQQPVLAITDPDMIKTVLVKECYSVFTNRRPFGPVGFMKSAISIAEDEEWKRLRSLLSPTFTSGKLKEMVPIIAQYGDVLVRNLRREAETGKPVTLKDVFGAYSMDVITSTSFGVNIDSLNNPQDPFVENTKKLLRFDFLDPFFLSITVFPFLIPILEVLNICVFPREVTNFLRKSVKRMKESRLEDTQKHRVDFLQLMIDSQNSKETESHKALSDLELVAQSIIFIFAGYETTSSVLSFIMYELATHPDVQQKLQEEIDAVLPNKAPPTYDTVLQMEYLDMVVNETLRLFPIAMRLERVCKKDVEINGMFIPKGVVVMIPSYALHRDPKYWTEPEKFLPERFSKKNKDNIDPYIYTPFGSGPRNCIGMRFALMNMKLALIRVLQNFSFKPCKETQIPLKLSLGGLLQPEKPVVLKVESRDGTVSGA

[3] = Kinetic solubility of the compound in PBS at pH 7.4 by UPLC-MS/MS analysis; assay type: physicochemical; details: read-out: Kinetic_solubility
[4] = biological target: Voltage-gated inwardly rectifying potassium channel KCNH2 (Homo sapiens, UniProt Q12809); assay: Inhibition of human ERG
Sequence of Voltage-gated inwardly rectifying potassium channel KCNH2 (Q12809 whole entry): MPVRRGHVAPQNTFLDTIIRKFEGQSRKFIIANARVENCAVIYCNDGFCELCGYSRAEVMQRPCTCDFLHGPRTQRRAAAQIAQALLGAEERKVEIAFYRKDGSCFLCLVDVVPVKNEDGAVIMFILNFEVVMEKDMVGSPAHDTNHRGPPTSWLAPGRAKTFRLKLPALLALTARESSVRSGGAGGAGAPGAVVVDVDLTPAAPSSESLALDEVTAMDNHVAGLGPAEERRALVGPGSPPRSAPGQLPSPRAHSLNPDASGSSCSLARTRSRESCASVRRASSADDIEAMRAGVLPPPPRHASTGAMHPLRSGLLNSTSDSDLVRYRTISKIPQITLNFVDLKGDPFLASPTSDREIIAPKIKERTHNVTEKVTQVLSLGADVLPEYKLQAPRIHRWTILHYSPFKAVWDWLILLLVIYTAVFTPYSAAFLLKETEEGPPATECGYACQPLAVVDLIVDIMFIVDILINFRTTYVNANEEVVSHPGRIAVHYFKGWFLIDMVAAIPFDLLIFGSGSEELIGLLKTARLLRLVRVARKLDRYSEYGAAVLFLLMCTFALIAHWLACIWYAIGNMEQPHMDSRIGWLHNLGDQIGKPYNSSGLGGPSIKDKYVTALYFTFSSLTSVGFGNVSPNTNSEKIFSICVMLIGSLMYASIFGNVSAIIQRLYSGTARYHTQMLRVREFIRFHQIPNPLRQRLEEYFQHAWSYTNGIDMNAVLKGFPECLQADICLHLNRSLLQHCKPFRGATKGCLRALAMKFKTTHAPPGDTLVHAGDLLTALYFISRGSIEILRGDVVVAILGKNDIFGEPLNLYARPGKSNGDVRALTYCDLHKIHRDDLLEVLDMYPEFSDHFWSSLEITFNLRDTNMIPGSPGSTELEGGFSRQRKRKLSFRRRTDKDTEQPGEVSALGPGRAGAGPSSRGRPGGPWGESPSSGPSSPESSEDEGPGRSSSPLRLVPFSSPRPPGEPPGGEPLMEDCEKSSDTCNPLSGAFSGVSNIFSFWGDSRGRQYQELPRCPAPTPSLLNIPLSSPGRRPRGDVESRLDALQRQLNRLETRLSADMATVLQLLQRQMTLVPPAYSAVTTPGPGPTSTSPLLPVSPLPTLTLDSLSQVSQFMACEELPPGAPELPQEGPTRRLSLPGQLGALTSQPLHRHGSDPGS

[5] = Half life in human liver microsomes at 1 uM by UPLC-MS/MS analysis; assay type: ADME, Microsome
[6] = test system: Medulloblastoma cell; assay: Antiproliferative activity against medulloblastoma cells derived from conditional patched knockout mouse after 48 hrs by [3H]-thymidine incorporation assay; assay type: functional
How it was run: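 Cells are MERP medulloblastoma cells isolated from Math1-Cre-ER;Ptcfl/fl mouse tumors and cultured in vitro. Compounds were incubated for 48 h before the growth read-out. GI50 is the mean ± SEM of at least two separate experiments, each run in triplicate.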

[7] = species: Mus musculus; assay: Antiproliferative activity against mouse ASZ001 cells measured after 48 hrs by MTS/PMS assay; assay type: functional, cell-based
[8] = Intrinsic clearance in human liver microsomes at 1 uM by UPLC-MS/MS analysis; assay type: ADME, Microsome

Structure (SMILES): C[C@]1(c2ccc(Cl)cc2Cl)OC[C@@H](COc2ccc(N3CCN(c4ccc([N+](=O)[O-])cc4)CC3)cc2)O1
- IC50 [1]: 0.26 µM

- IC50 [1]: > 10 µM
Structure (SMILES): C[C@]1(c2ccc(Cl)cc2Cl)OC[C@@H](COc2ccc(N3CCN(c4ccc(NC(=O)c5ccc6ccccc6c5)cc4)CC3)cc2)O1

Structure (SMILES): COc1cccc(C(=O)Nc2ccc(N3CCN(c4ccc(OC[C@@H]5CO[C@](C)(c6ccc(Cl)cc6Cl)O5)cc4)CC3)cc2)c1
- IC50 [1]: 5.7 µM

Structure (SMILES): CC[C@@H](C)n1ncn(-c2ccc(N3CCN(c4ccc(OC[C@@H]5CO[C@](C)(c6ccc(Cl)cc6Cl)O5)cc4)CC3)cc2)c1=O (relative stereo)
- IC50 [2]: > 20 µM
- solubility kinetic [3]: 800 nM (≈ 511 ng/mL)

Structure (SMILES): C[C@]1(c2ccc(Cl)cc2Cl)OC[C@@H](COc2ccc(N3CCN(c4ccc(-n5cn[nH]c5=O)cc4)CC3)cc2)O1
- IC50 [1]: 0.21 µM

- IC50 [1]: > 10 µM
Structure (SMILES): C[C@@]1(c2ccc(Cl)cc2Cl)OC[C@@H](COc2ccc(N3CCN(c4ccc(NC(=O)c5ccncc5)cc4)CC3)cc2)O1

Structure (SMILES): CCC(C)n1ncn(-c2ccc(N3CCN(c4ccc(OCC5COC(Cn6cncn6)(c6ccc(Cl)cc6Cl)O5)cc4)CC3)cc2)c1=O (configuration not stated) [ITRACONAZOLE]
- inhibition (INH) [4]: < 1%

- IC50 [1]: > 10 µM
Structure (SMILES): C[C@]1(c2ccc(Cl)cc2Cl)OC[C@@H](COc2ccc(N3CCN(c4ccc(NC(=O)c5ccncc5)cc4)CC3)cc2)O1

Structure (SMILES): C[C@]1(c2ccc(Cl)cc2Cl)OC[C@@H](COc2ccc(N3CCN(c4ccc(N)cc4)CC3)cc2)O1
- IC50 [1]: 0.39 µM

Structure (SMILES): C[C@]1(c2ccc(Cl)cc2Cl)OC[C@@H](COc2ccc(N3CCN(c4ccc(NC(=O)NN)cc4)CC3)cc2)O1
- IC50 [2]: > 30 µM
- solubility kinetic [3]: 1.4 nM (≈ 0.801 ng/mL)
- t1/2 [5]: 11.5 min
- GI50 [6]: 2.8 µM

Structure (SMILES): C[C@]1(c2ccc(Cl)cc2Cl)OC[C@@H](COc2ccc(N3CCN(c4ccc(NC(=O)c5cccnc5)cc4)CC3)cc2)O1
- inhibition (INH) [4]: < 1%
- IC50 [2]: > 20 µM
- solubility kinetic [3]: 6.9 nM (≈ 4.27 ng/mL)
- t1/2 [5]: 8.9 min
- GI50 [6]: 1.1 µM

- IC50 [1]: > 10 µM
Structure (SMILES): C[C@]1(c2ccc(Cl)cc2Cl)OC[C@@H](COc2ccc(N3CCN(c4ccc(NC(=O)c5ccccc5)cc4)CC3)cc2)O1

Structure (SMILES): C[C@@]1(c2ccc(Cl)cc2Cl)OC[C@@H](COc2ccc(N3CCN(c4ccc(NC(=O)NN)cc4)CC3)cc2)O1
- inhibition (INH) [4]: 2.2%
- IC50 [2]: > 30 µM
- solubility kinetic [3]: 9.3 nM (≈ 5.32 ng/mL)
- t1/2 [5]: 20.1 min
- GI50 [6]: 0.5 µM

Structure (SMILES): C[C@@]1(c2ccc(Cl)cc2Cl)OC[C@@H](COc2ccc(N3CCN(c4ccc(N)cc4)CC3)cc2)O1
- IC50 [1]: 0.92 µM

Structure (SMILES): C[C@]1(c2ccc(Cl)cc2Cl)OC[C@@H](COc2ccc(N3CCN(c4ccc(NC(=O)c5cccc(O)c5)cc4)CC3)cc2)O1
- inhibition (INH) [4]: < 1%
- IC50 [2]: 11.4 µM
- Activity [7]: Active
- solubility kinetic [3]: 1.6 nM (≈ 1.02 ng/mL)
- t1/2 [5]: 19.9 min
- GI50 [6]: 0.35 µM

- IC50 [1]: > 10 µM
Structure (SMILES): C[C@]1(c2ccc(Cl)cc2Cl)OC[C@@H](COc2ccc(N3CCN(c4ccc(NC(=O)c5cccc(Cl)c5)cc4)CC3)cc2)O1

- IC50 [1]: > 10 µM
Structure (SMILES): C[C@@]1(c2ccc(Cl)cc2Cl)OC[C@@H](COc2ccc(N3CCN(c4ccc(NC(=O)c5ccc(O)cc5)cc4)CC3)cc2)O1

- IC50 [1]: > 10 µM
Structure (SMILES): C[C@]1(c2ccc(Cl)cc2Cl)OC[C@@H](COc2ccc(N3CCN(c4ccc(NC(=O)c5ccsc5)cc4)CC3)cc2)O1

Structure (SMILES): CC(=O)c1cccc(C(=O)Nc2ccc(N3CCN(c4ccc(OC[C@@H]5CO[C@](C)(c6ccc(Cl)cc6Cl)O5)cc4)CC3)cc2)c1
- inhibition (INH) [4]: < 1%
- IC50 [2]: > 30 µM
- Activity [7]: Active
- solubility kinetic [3]: 1.4 nM (≈ 0.925 ng/mL)
- t1/2 [5]: 11.4 min

Structure (SMILES): C[C@@]1(c2ccc(Cl)cc2Cl)OC[C@@H](COc2ccc(N3CCN(c4ccc(-n5cn[nH]c5=O)cc4)CC3)cc2)O1
- IC50 [1]: 0.14 µM

Structure (SMILES): C[C@]1(c2ccc(Cl)cc2Cl)OC[C@@H](COc2ccc(N3CCN(c4ccc(NC(=O)c5ccc(O)cc5)cc4)CC3)cc2)O1
- IC50 [1]: 3 µM

Structure (SMILES): C[C@@]1(c2ccc(Cl)cc2Cl)OC[C@@H](COc2ccc(N3CCN(c4ccc(NC(=O)c5cccc(O)c5)cc4)CC3)cc2)O1
- inhibition (INH) [4]: 1.2%
- IC50 [2]: > 30 µM
- solubility kinetic [3]: 1.4 nM (≈ 0.888 ng/mL)
- CLH [8]: < 3 µL/min/mg
- t1/2 [5]: > 231 min
- GI50 [6]: 2.8 µM

Structure (SMILES): C[C@@]1(c2ccc(Cl)cc2Cl)OC[C@@H](COc2ccc(N3CCN(c4ccc(NC(=O)c5cccnc5)cc4)CC3)cc2)O1
- IC50 [2]: > 30 µM
- solubility kinetic [3]: 4.2 nM (≈ 2.6 ng/mL)
- t1/2 [5]: 59.9 min
- GI50 [6]: > 10 µM

- IC50 [1]: > 10 µM
Structure (SMILES): C[C@@]1(c2ccc(Cl)cc2Cl)OC[C@@H](COc2ccc(N3CCN(c4ccc(NC(=O)c5ccccc5)cc4)CC3)cc2)O1

- IC50 [1]: > 10 µM
Structure (SMILES): C[C@@]1(c2ccc(Cl)cc2Cl)OC[C@@H](COc2ccc(N3CCN(c4ccc(NC(=O)c5ccccn5)cc4)CC3)cc2)O1

- IC50 [1]: > 10 µM
Structure (SMILES): C[C@@]1(c2ccc(Cl)cc2Cl)OC[C@@H](COc2ccc(N3CCN(c4ccc(NC(=O)c5ccccc5O)cc4)CC3)cc2)O1

- IC50 [1]: > 10 µM
Structure (SMILES): C[C@@]1(c2ccc(Cl)cc2Cl)OC[C@@H](COc2ccc(N3CCN(c4ccc(NC(=O)c5ccc6ccccc6c5)cc4)CC3)cc2)O1

Structure (SMILES): C[C@]1(c2ccc(Cl)cc2Cl)OC[C@@H](COc2ccc(N3CCN(c4ccc(NC(=O)c5ccccn5)cc4)CC3)cc2)O1
- IC50 [1]: 3.9 µM

Structure (SMILES): C[C@@]1(c2ccc(Cl)cc2Cl)OC[C@@H](COc2ccc(N3CCN(c4ccc([N+](=O)[O-])cc4)CC3)cc2)O1
- IC50 [1]: 0.31 µM

Structure (SMILES): C[C@]1(c2ccc(Cl)cc2Cl)OC[C@@H](COc2ccc(N3CCN(c4ccc(NC(=O)c5ccccc5O)cc4)CC3)cc2)O1
- IC50 [1]: 2.2 µM

Structure (SMILES): CC[C@@H](C)n1ncn(-c2ccc(N3CCN(c4ccc(OC[C@@H]5CO[C@@](C)(c6ccc(Cl)cc6Cl)O5)cc4)CC3)cc2)c1=O (relative stereo)
- IC50 [2]: 1.02 µM
- solubility kinetic [3]: 1560 nM (≈ 996 ng/mL)

- IC50 [1]: > 10 µM
Structure (SMILES): C[C@]1(c2ccc(Cl)cc2Cl)OC[C@@H](COc2ccc(N3CCN(c4ccc(NC(=O)c5ccoc5)cc4)CC3)cc2)O1
